# Experimental data as given in ChEMBL document CHEMBL1140964, “1,8-Naphthyridines VII. New substituted 5-amino[1,2,4]triazolo[4,3-a][1,8]naphthyridine-6-carboxamides and their isosteric analogues, exhibiting notable anti-inflammatory and/or analgesic activities, but no acute gastrolesivity” (Eur J Med Chem, 2008).
# Experiments:
# Mus musculus [1] = assay: Antinociceptive activity in Swiss mouse assessed as inhibition of acetic acid-induced writhing response at 100 mg/kg, po dose administered 1 hr before acetic acid challenge measured for 30 mins; type: functional
# In short: (§1)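 Swiss mice (25–35 g, either sex), fasted overnight, received compound orally in 0.5% methylcellulose or vehicle, with 8–10 per group. Testing started at 100 mg/kg with successive twofold dose reductions. Writhes were counted for 30 min after acetic acid injection. Percent inhibition of the writhing response was calculated versus vehicle controls (Student's t-test).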
# Mus musculus [2] = assay: Antinociceptive activity in Swiss mouse assessed as inhibition of acetic acid-induced writhing response at 50 mg/kg, po dose administered 1 hr before acetic acid challenge measured for 30 mins; type: functional; in short: as §1
# Mus musculus [3] = assay: Antinociceptive activity in Swiss mouse assessed as inhibition of acetic acid-induced writhing response at 25 mg/kg, po dose administered 1 hr before acetic acid challenge measured for 30 mins; type: functional; in short: as §1
# Rattus norvegicus [4] = assay: Antiinflammatory activity against carrageenan-induced paw edema in Wistar rat at 100 mg/kg, po dose administered 1 hr before carrageenan challenge assessed after 3 hrs; type: functional
# In short: (§2)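 Wistar rats (250–300 g, either sex), fasted overnight, dosed by oral gavage with the compound suspended in 0.5% methylcellulose. Controls received vehicle alone, with 8–10 animals per group. Dosing started at 100 mg/kg and was halved stepwise. Carrageenan (1%, 0.1 mL) was injected subplantar 1 h post-dose. Paw volume was measured by plethysmometer immediately and at 3 h, and % inhibition of swelling was calculated versus controls (Student's t-test).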
# Rattus norvegicus [5] = assay: Antiinflammatory activity against carrageenan-induced paw edema in Wistar rat at 50 mg/kg, po dose administered 1 hr before carrageenan challenge assessed after 3 hrs; type: functional; in short: as §2
# Rattus norvegicus [6] = assay: Antiinflammatory activity against carrageenan-induced paw edema in Wistar rat at 25 mg/kg, po dose administered 1 hr before carrageenan challenge assessed after 3 hrs; type: functional; in short: as §2
# Rattus norvegicus [7] = assay: Antiinflammatory activity against carrageenan-induced paw edema in Wistar rat at 12.5 mg/kg, po dose administered 1 hr before carrageenan challenge assessed after 3 hrs; type: functional; in short: as §2
# Rattus norvegicus [8] = assay: Antiinflammatory activity against carrageenan-induced paw edema in Wistar rat at 6.25 mg/kg, po dose administered 1 hr before carrageenan challenge assessed after 3 hrs; type: functional; in short: as §2
# Rattus norvegicus [9] = assay: Antiinflammatory activity against carrageenan-induced paw edema in Wistar rat at 3.12 mg/kg, po dose administered 1 hr before carrageenan challenge assessed after 3 hrs; type: functional
# Mus musculus [10] = assay: Sedative activity in Swiss mouse assessed as inhibition of spontaneous locomotor activity at 100 mg/kg, po dose measured for every 5 mins during 60 to 90 mins; type: organism-based; set-up: dose 100 mg/kg, route oral
# In short: (§3)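 Fasted Swiss mice (25–35 g, either sex) were given compound orally in 0.5% methylcellulose or vehicle. Each mouse was placed alone in a photobeam-type activity cage, with counts recorded every 5 min for 90 min. Pulses from the final 30 min were scored, with testing run 9:00–13:00. Percent inhibition was calculated versus controls (Student's t-test).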
# Mus musculus [11] = assay: Antinociceptive activity in Swiss mouse assessed as inhibition of acetic acid-induced writhing response at 12.5 mg/kg, po dose administered 1 hr before acetic acid challenge measured for 30 mins; type: functional; in short: as §1
# Mus musculus [12] = assay: Sedative activity in Swiss mouse assessed as inhibition on spontaneous locomotor activity at 25 mg/kg, po measured for every 5 mins during 60 to 90 mins; type: functional, organism-based; set-up: dose 25 mg/kg, route oral; in short: as §3
# Mus musculus [13] = assay: Sedative activity in Swiss mouse assessed as inhibition on spontaneous locomotor activity at 12.5 mg/kg, po dose measured for every 5 mins during 60 to 90 mins; type: ADME, organism-based; set-up: dose 12.5 mg/kg, route oral; in short: as §3
Structure (SMILES),inhibition in vivo at 100 mg/kg (Mus musculus [1]) [%],inhibition in vivo at 50 mg/kg (Mus musculus [2]) [%],inhibition in vivo at 25 mg/kg (Mus musculus [3]) [%],inhibition in vivo at 100 mg/kg (Rattus norvegicus [4]) [%],inhibition in vivo at 50 mg/kg (Rattus norvegicus [5]) [%],inhibition in vivo at 25 mg/kg (Rattus norvegicus [6]) [%],inhibition in vivo at 12.5 mg/kg (Rattus norvegicus [7]) [%],inhibition in vivo at 6.25 mg/kg (Rattus norvegicus [8]) [%],inhibition in vivo at 3.12 mg/kg (Rattus norvegicus [9]) [%],inhibition at 100 mg/kg (Mus musculus [10]) [%],inhibition in vivo at 12.5 mg/kg (Mus musculus [11]) [%],inhibition at 25 mg/kg (Mus musculus [12]) [%],inhibition at 12.5 mg/kg (Mus musculus [13]) [%]
CCN(CC)C(=O)c1c(N(C)CC)c2cccnc2n2c(C(C)C)nnc12,81,59,17,71,67,65,51,42,0,53,–,–,–
CC(C)c1nnc2c(C(=O)N3CCCC3)c(N3CCN(C)CC3)c3cccnc3n12,100,–,–,0,–,–,–,–,–,–,–,–,–
CCN(CC)C(=O)c1c(NC(C)C)c2cccnc2n2c(C(C)C)nnc12,83,54,33,81,75,75,68,15,–,98,0,26,0
CCN(CC)C(=O)c1c(N2CCN(C)CC2)c2cccnc2n2cnnc12,14,–,–,0,–,–,–,–,–,–,–,–,–
CC(C)CNc1c(C(=O)N2CCCC2)c2nnc(C(C)C)n2c2ncccc12,60,64,29,0,–,–,–,–,–,5,–,–,–
CCOC(=O)N1CCN(c2c(C(=O)N(CC)CC)c3nnc(C(C)C)n3c3ncccc23)CC1,100,75,53,0,–,–,–,–,–,83,29,96,–
CCN(CC)C(=O)c1c(NN2CCN(C)CC2)c2cccnc2n2c(C(C)C)nnc12,17,–,–,0,–,–,–,–,–,–,–,–,–
CCN(CC)C(=O)c1c(NCC(OC)OC)c2cccnc2n2c(C(C)C)nnc12,47,8,–,0,–,–,–,–,–,0,–,–,–
CCNC(=O)c1c(N2CCN(C)CC2)c2cccnc2n2c(C(C)C)nnc12,79,24,–,0,–,–,–,–,–,80,–,–,–
CCN(CC)C(=O)c1c(OC2CCN(C)CC2)c2cccnc2n2c(C(C)C)nnc12,87,35,–,18,–,–,–,–,–,65,–,–,–
CCNc1c(C(=O)N(CC)CC)c2nnc(C(C)C)n2c2ccccc12,91,43,12,42,43,24,6,–,–,39,–,–,–
CCN(CC)C(=O)c1c(NCC(C)C)c2ccccc2n2c(C(C)C)nnc12,88,29,–,0,–,–,–,–,–,14,–,–,–
CCCCOc1c(C(=O)N(CC)CC)c2nnc(C(C)C)n2c2ncccc12,40,14,–,3,–,–,–,–,–,76,–,–,–
CCN(CC)C(=O)c1c(OC(C)C)c2cccnc2n2c(C(C)C)nnc12,11,–,–,24,0,–,–,–,–,–,–,–,–
CCN(CC)C(=O)c1c(OCC(C)C)c2cccnc2n2c(C(C)C)nnc12,26,–,–,0,–,–,–,–,–,–,–,–,–
CCN(CC)C(=O)c1c(N2CCN(C)CC2)c2ccccc2n2c(C(C)C)nnc12,100,100,77,34,0,–,–,–,–,54,14,21,–
CCN(CC)C(=O)c1c(N2CCN(C)CC2)c2ccccc2n2cnnc12,55,58,28,0,–,–,–,–,–,0,–,–,–
CCOc1c(C(=O)N(CC)CC)c2nnc(C(C)C)n2c2ncccc12,22,–,–,10,–,–,–,–,–,–,–,–,–
CCN(CC)C(=O)c1c(N2CCN(C)CC2)c2cccnc2n2c(-c3ccccc3)nnc12,100,62,15,0,–,–,–,–,–,72,–,–,–
CCc1nnc2c(C(=O)N(CC)CC)c(NCCC(C)C)c3cccnc3n12,98,75,15,41,41,43,29,0,–,95,–,–,–
CCN(CC)C(=O)c1c(OC2CCN(C)CC2)c2cccnc2n2cnnc12,45,20,–,0,–,–,–,–,–,55,–,–,–
